Experimental findings from ChEMBL document CHEMBL4049434, “Radiolabeled Dibenzodiazepinone-Type Antagonists Give Evidence of Dualsteric Binding at the M2 Muscarinic Acetylcholine Receptor” (J Med Chem, 2017) are described below.

Broadly, the Ki is the dissociation constant of the complex between target and ligand, obtained from inhibition or displacement.

Assay [1] addresses T1, Muscarinic acetylcholine receptor M2 (Homo sapiens, UniProt P08172).
T1 sequence (P08172 whole entry): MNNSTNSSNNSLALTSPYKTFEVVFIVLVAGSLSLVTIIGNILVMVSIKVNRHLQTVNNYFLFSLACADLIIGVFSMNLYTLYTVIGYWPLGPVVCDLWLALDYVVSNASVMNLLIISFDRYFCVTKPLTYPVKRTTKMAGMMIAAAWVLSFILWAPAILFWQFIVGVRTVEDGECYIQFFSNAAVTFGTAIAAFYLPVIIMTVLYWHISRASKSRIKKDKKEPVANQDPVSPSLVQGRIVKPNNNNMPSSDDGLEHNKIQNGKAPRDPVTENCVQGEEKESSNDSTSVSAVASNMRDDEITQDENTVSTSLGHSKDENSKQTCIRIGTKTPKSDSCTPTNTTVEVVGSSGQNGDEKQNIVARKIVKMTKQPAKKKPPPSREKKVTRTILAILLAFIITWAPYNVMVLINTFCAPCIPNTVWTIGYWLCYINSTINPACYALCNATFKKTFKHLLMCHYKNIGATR
Briefly: Displacement of [3H]Dimethyl-W84 from human muscarinic acetylcholine receptor M2 expressed in CHO cells after 2 hrs. The format is cell-based. For orientation: Displacement assays read how much labelled ligand stays bound in the presence of the test substance.

The target in assay [2] is T1, Muscarinic acetylcholine receptor M2. As to the kind of experiment: Displacement of [3H]UNSW-MK259 from human muscarinic acetylcholine receptor M2 expressed in CHOK9 cells after 3 hrs by liquid scintillation counting assay. The class given is cell-based.
Assay [3] has the same target. Briefly: Displacement of [3H]UR-AP060 from human muscarinic acetylcholine receptor M2 expressed in CHOK9 cell homogenate after 3 hrs by liquid scintillation counting assay.
The target is the same in assay [4]. Briefly: Displacement of [3H]NMS from human muscarinic acetylcholine receptor M2 expressed in CHO cells after 2 hrs. The format is cell-based.
For assay [5] the target is unchanged. As to the kind of experiment: Binding affinity to human muscarinic acetylcholine receptor M2 expressed in CHOK9 cell suspension after 2 hrs by liquid scintillation counting assay. The note with it: read-out: Kd(app).
Assay [6] has the same target. As to the kind of experiment: Displacement of [3H]NMS from human muscarinic acetylcholine receptor M2 expressed in CHOK9 cells after 3 hrs by liquid scintillation counting assay. To be noted: read-out: Ki. The class given is cell-based.
The target is the same in assay [7]. As to the kind of experiment: Binding affinity to human muscarinic acetylcholine receptor M2 expressed in live adherent CHOK9 cells assessed as saturation binding after 2 hrs by liquid scintillation counting assay.
The target of assay [8] is T2, Muscarinic acetylcholine receptor M4 (Homo sapiens, UniProt P08173).
T2 sequence (P08173 whole entry): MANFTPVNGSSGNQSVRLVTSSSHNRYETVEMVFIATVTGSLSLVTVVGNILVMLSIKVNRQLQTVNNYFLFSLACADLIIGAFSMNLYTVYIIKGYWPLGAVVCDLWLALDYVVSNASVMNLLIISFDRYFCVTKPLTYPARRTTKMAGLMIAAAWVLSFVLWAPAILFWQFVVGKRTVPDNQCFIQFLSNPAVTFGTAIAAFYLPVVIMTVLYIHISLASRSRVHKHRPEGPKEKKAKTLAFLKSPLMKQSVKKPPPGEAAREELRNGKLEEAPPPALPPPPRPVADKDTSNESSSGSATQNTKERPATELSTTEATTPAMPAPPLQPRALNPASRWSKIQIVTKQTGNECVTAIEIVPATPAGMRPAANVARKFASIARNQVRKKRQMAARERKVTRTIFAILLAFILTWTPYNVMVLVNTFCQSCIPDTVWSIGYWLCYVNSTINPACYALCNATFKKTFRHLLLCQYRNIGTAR
As to the kind of experiment: Binding affinity to human muscarinic acetylcholine receptor M4 expressed in CHOK9 cells after 2 hrs by liquid scintillation counting assay. The format is cell-based.

In assay [9] the target is T1, Muscarinic acetylcholine receptor M2. Briefly: Ratio of binding affinity to human muscarinic acetylcholine receptor M2 expressed in CHOK9 cells assessed as dissociation rate constant to binding affinity to human muscarinic acetylcholine receptor M2 expressed in CHOK9 cells assessed as association rate constant. The format is cell-based.
The target is the same in assay [10]. As to the kind of experiment: Binding affinity to human muscarinic acetylcholine receptor M2 expressed in CHOK9 cell homogenate after 2 hrs by liquid scintillation counting assay. The note with it: read-out: Kd(app). In short, it runs like this:
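CHO-hM2 cell homogenates (25–30 μg protein/well) in L15 medium with 1% BSA, 23 ± 1 °C, 2 h with tritiated dimeric radioligand. Competition used 0.5 nM radioligand; additional 0.4, 1, 2 and 4 nM in W84 experiments. […] Four-parameter logistic fits; at least three experiments in triplicate.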

Assay [11] shares this target. As to the kind of experiment: Binding affinity to human muscarinic acetylcholine receptor M2 expressed in live adherent CHOK9 cells after 2 hrs by liquid scintillation counting assay. The class given is cell-based. The gist of the method:
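Live adherent CHO-hM2 cells in L15 medium with 1% BSA, 23 ± 1 °C, 2 h incubation. Competition at 2 nM radioligand; additional 4, 8, 15 and 30 nM in W84 experiments. […] Saturation data fitted one-site; competition by four-parameter logistic fits; at least three experiments in triplicate.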

Assay [12] has the same target. As to the kind of experiment: Binding affinity to human muscarinic acetylcholine receptor M2 expressed in CHOK9 cell homogenate assessed as saturation binding after 2 hrs by liquid scintillation counting assay.

As for `C[N+](C)(CCCCCC[N+](C)(C)CCCN1C(=O)c2ccccc2C1=O)CCCN1C(=O)c2ccccc2C1=O`, the inhibitory constant (Ki) in [1] was 31.6 nM; in assay [2], 39.8 nM; in assay [3], 1070 nM; in assay [4], 31.6 nM. Moreover, the Kb in assay [2] (read-out: pA2 (converted)) is 155 nM; in [3] (read-out: pA2 (converted)), 263 nM.
On to `O=C(O)C(F)(F)F.O=C(O)C(F)(F)F.O=C(O)C(F)(F)F.O=C(O)C(F)(F)F.[3H]CC([3H])C(=O)NCc1cc(C(=O)NCCNC(=O)CCc2cn(CCCCC3CCN(CC(=O)N4c5ccccc5NC(=O)c5ccccc54)CC3)cn2)cc(C(=O)NCCNC(=O)CCc2cn(CCCCC3CCN(CC(=O)N4c5ccccc5NC(=O)c5ccccc54)CC3)cn2)c1` (configuration not stated), for which the Kd in [5] is 0.31 nM; in assay [7], 0.31 nM; in assay [8], 0.67 nM; in assay [9], 0.2 nM; in [10] it was 0.22 to 0.24 nM; in assay [11], 0.91 nM. Further, the Ki in assay [6] came to 0.41 nM.
Consider `O=C(O)C(F)(F)F.O=C(O)C(F)(F)F.O=C(O)C(F)(F)F.O=C(O)C(F)(F)F.[3H]CC([3H])C(=O)NC1CN(CCCCC2CCN(CC(=O)N3c4ccccc4NC(=O)c4ccccc43)CC2)CCN(CCCCC2CCN(CC(=O)N3c4ccccc4NC(=O)c4ccccc43)CC2)C1` (configuration not stated), for which the Kd in [12] is 4.6 nM; in [10], 3 to 4.6 nM; in [11] it was 8.4 nM. Moreover, the inhibition constant Ki in [6] stood at 0.71 nM.
